Consider 1 compound from ChEMBL document CHEMBL1144815, “Diphenidol-related diamines as novel muscarinic M4 receptor antagonists” (Bioorg Med Chem Lett, 2008).

Activity calls are given as the source filed them. The calls are words filed in the database; no cut-off is given here.

The target in experiment [1] is T1, Muscarinic acetylcholine receptor M3 (Homo sapiens, UniProt P20309). Briefly: Antagonist activity at human muscarinic M3 receptor expressed in CHO cells assessed as inhibition of carbachol-induced Eu-GTP binding. It is filed as cell-based. The gist of the method: (§1)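 Membranes from CHO-K1 cells stably expressing the human receptor subtype. Agonist was carbachol, and the read-out was carbachol-stimulated binding of the non-hydrolysable analogue Eu-GTP to Gα subunits. pKb was estimated functionally by concentration-ratio analysis. Values are the mean of three experiments run in triplicate.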
Target sequence in this assay (P20309 whole entry, looked up): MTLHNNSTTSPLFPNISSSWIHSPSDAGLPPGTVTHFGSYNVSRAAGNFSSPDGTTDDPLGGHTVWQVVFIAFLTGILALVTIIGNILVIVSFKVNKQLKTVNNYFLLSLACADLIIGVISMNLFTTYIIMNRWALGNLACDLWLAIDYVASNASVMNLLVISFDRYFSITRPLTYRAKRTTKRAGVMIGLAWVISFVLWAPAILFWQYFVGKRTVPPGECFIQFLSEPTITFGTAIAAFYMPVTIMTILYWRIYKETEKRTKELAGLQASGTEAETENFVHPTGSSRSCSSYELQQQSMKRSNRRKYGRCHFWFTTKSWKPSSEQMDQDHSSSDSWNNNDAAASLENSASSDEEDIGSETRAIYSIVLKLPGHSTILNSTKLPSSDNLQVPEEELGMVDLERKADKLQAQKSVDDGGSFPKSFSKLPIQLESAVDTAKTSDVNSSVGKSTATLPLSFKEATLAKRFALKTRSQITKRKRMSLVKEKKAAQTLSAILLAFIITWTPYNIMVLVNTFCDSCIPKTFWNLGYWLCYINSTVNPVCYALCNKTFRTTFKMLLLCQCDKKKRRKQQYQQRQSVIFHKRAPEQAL

Experiment [2] addresses T2, Muscarinic acetylcholine receptor M4 (Homo sapiens) (UniProt P08173).
T2 sequence (whole entry): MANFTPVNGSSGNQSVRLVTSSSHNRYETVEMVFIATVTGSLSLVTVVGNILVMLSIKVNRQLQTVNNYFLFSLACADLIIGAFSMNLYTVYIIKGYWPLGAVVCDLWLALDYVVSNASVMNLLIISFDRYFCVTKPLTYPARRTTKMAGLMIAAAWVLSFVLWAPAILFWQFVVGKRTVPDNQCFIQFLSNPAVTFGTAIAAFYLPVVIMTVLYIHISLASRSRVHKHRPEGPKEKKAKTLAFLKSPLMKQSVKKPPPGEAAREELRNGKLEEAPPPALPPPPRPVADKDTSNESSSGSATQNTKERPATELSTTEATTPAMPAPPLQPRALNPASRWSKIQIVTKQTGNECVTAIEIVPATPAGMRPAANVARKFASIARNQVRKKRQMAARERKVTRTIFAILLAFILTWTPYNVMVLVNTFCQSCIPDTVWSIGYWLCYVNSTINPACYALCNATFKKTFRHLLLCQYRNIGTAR
Briefly: Antagonist activity at human muscarinic M4 receptor expressed in CHO cells assessed as inhibition of carbachol-induced Eu-GTP binding. It is filed as cell-based. The gist of the method:
as §1

Experiment [3] has as its target T3, Muscarinic acetylcholine receptor M5 (Homo sapiens) (UniProt P08912).
T3 sequence (whole entry): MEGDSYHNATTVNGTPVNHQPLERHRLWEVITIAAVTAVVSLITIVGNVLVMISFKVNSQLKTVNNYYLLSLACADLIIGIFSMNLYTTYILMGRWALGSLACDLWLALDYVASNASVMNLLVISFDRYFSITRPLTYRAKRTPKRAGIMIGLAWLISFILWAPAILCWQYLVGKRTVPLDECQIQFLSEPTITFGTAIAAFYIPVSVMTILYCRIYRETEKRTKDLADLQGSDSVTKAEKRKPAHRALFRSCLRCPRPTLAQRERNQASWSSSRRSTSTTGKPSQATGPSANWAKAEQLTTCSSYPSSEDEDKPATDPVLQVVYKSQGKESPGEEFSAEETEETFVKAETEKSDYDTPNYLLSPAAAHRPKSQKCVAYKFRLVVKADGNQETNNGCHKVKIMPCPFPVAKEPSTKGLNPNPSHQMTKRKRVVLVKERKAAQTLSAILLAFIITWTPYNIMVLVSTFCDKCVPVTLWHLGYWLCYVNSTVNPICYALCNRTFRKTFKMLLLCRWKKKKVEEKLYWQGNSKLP
Briefly: Antagonist activity at human muscarinic M5 receptor expressed in CHO cells assessed as inhibition of carbachol-induced Eu-GTP binding. The class given is cell-based. The method, boiled down: as §1

Experiment [4] addresses T4, Muscarinic acetylcholine receptor M1 (Homo sapiens) (UniProt P11229).
T4 sequence (whole entry): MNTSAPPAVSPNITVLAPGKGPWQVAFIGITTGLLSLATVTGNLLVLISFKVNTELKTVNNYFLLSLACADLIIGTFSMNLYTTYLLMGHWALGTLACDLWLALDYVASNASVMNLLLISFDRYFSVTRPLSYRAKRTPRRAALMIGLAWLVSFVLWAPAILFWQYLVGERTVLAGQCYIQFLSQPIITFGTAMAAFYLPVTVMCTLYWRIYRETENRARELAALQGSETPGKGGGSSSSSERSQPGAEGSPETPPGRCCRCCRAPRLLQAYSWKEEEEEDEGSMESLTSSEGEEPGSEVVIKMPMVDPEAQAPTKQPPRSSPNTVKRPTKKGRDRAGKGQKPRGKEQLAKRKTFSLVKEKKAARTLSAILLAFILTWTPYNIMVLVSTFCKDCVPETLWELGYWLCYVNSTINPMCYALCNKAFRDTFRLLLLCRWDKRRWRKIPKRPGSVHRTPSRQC
Briefly: Antagonist activity at human muscarinic M1 receptor expressed in CHO cells assessed as inhibition of basal Eu-GTP binding. The class given is cell-based.

The target in experiment [5] is T5, Muscarinic acetylcholine receptor M2 (Homo sapiens) (UniProt P08172).
T5 sequence (whole entry): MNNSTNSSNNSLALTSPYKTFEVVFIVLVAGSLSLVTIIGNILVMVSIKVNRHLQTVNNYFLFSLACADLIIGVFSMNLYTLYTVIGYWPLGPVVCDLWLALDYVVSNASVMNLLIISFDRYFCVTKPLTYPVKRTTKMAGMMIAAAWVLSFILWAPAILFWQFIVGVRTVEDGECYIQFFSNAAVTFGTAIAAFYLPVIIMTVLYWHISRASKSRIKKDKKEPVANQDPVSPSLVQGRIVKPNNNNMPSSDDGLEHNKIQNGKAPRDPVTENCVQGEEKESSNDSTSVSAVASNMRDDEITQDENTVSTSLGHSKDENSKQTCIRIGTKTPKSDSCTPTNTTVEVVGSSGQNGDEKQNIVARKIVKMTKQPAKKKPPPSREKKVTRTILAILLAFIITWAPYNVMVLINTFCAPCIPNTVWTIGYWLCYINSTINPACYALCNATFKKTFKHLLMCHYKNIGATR
Briefly: Antagonist activity at human muscarinic M2 receptor expressed in CHO cells assessed as inhibition of basal Eu-GTP binding. The class given is cell-based.

Experiment [6] concerns the target T1, Muscarinic acetylcholine receptor M3. Briefly: Antagonist activity at human muscarinic M3 receptor expressed in CHO cells assessed as inhibition of basal Eu-GTP binding. It is filed as cell-based.
Target sequence in this assay (P20309 whole entry, looked up): as the sequence (P20309 whole entry, looked up) above
The target in experiment [7] is T2, Muscarinic acetylcholine receptor M4 (Homo sapiens). Briefly: Antagonist activity at human muscarinic M4 receptor expressed in CHO cells assessed as inhibition of basal Eu-GTP binding. The class given is cell-based.
Experiment [8] deals with T3, Muscarinic acetylcholine receptor M5 (Homo sapiens). Briefly: Antagonist activity at human muscarinic M5 receptor expressed in CHO cells assessed as inhibition of basal Eu-GTP binding. It is filed as cell-based.
Experiment [9] addresses T6, Muscarinic acetylcholine receptor M4 (Homo sapiens, UniProt P08173).
T6 sequence (P08173 whole entry): T2 sequence (whole entry)
Briefly: Antagonist activity at human muscarinic M4 receptor expressed in CHO cells assessed as blockade of carbachol-induced inhibition of forskolin-stimulated cAMP accumulation. It is filed as functional, cell-based. Background: cAMP levels reflect the balance of adenylyl cyclase and phosphodiesterase activity.

Experiment [10] has as its target T2, Muscarinic acetylcholine receptor M4 (Homo sapiens). Briefly: Antagonist activity at human muscarinic M4 receptor expressed in CHO cells assessed as inhibition of forskolin-stimulated cAMP accumulation in absence of carbachol at 01 nM to 1 uM. The class given is functional, cell-based.
Experiment [11] deals with T7, Muscarinic acetylcholine receptor M1 (Homo sapiens, UniProt P11229).
T7 sequence (P11229 whole entry): T4 sequence (whole entry)
Briefly: Displacement of [3H]N-methylscopolamine from human muscarinic M1 receptor expressed in CHO-K1 cells. The class given is cell-based. In general terms: Loss of bound radioactivity is the signal in a displacement assay; it reports binding, not function.

The target in experiment [12] is T8, Muscarinic acetylcholine receptor M2 (Homo sapiens, UniProt P08172).
T8 sequence (P08172 whole entry): T5 sequence (whole entry)
Briefly: Displacement of [3H]N-methylscopolamine from human muscarinic M2 receptor expressed in CHO-K1 cells. The class given is cell-based. The gist of the method: (§2)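 Binding was measured in CHO-K1 stable transfectants expressing the human receptor subtype. Labelled ligand was [³H]-N-methylscopolamine chloride. Values are the mean of three experiments performed in triplicate.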

Experiment [13] has as its target T1, Muscarinic acetylcholine receptor M3. Briefly: Displacement of [3H]N-methylscopolamine from human muscarinic M3 receptor expressed in CHO-K1 cells. It is filed as cell-based.
Target sequence in this assay (P20309 whole entry): as the sequence (P20309 whole entry, looked up) above
Experiment [14] concerns the target T6, Muscarinic acetylcholine receptor M4. Briefly: Displacement of [3H]N-methylscopolamine from human muscarinic M4 receptor expressed in CHO-K1 cells. The class given is cell-based. The gist of the method: as §2
Experiment [15] addresses T9, Muscarinic acetylcholine receptor M5 (Homo sapiens, UniProt P08912).
T9 sequence (P08912 whole entry): T3 sequence (whole entry)
Briefly: Displacement of [3H]N-methylscopolamine from human muscarinic M5 receptor expressed in CHO-K1 cells. It is filed as cell-based. The gist of the method:
as §2

The target in experiment [16] is T4, Muscarinic acetylcholine receptor M1 (Homo sapiens). Briefly: Antagonist activity at human muscarinic M1 receptor expressed in CHO cells assessed as inhibition of carbachol-induced Eu-GTP binding. It is filed as cell-based. The method, boiled down:
as §1

Experiment [17] has as its target T5, Muscarinic acetylcholine receptor M2 (Homo sapiens). Briefly: Antagonist activity at human muscarinic M2 receptor expressed in CHO cells assessed as inhibition of carbachol-induced Eu-GTP binding. It is filed as cell-based. The gist of the method: as §1

In the case of `CCOC(=O)c1c(C)[nH]c2ccc3c(c12)CN1CCc2cc(OC)ccc2C1O3` (stereo not drawn), the pKb in experiment [1] came to 5.63; in experiment [2] it was 7.9; in experiment [3], 5.84; in [16], 5.74; in experiment [17], 5.55. In addition, the result in [4], in experiment [5], in experiment [6], in experiment [7], in [8] and in experiment [10] was inactive. Also, in [9], the 50% effective concentration (EC50) was determined as 54 nM. The IC50 in experiment [9] was > 1000 nM. Further, the Ki is 2290 nM in experiment [11]; 1100 nM in experiment [12]; 724 nM in experiment [13]; 6.46 nM in [14]; 1820 nM in experiment [15].

What is called pKb is −log10 of the Kb, conventionally taken in molar units. By EC50 is commonly meant the concentration at which the effect is half-maximal. For orientation: IC50 means the midpoint of a concentration-inhibition curve. Usually Ki stands for the dissociation constant of the complex between target and ligand, obtained from inhibition or displacement. A higher Ki goes with a looser hold on the target.
